Source: ChEMBL document CHEMBL3785023, “Development and Pharmacological Characterization of Selective Blockers of 2-Arachidonoyl Glycerol Degradation with Efficacy in Rodent Models of Multiple Sclerosis and Pain” (J Med Chem, 2016)
pIC50: −log10 of the molar value. The source made the active and inactive calls. No cut-off for these calls is given here.

Columns and labels:
Heart [1] = test: Cardiotoxicity in Langendorff-perfused Sprague-Dawley rat heart assessed as corrected time duration of action potential at 1 uM by ECG analysis (reference value: 155.26 +/- 2.96 milliseconds); assay type: toxicity, tissue-based
Cannabinoid receptor 1 = Cannabinoid receptor 1 (Homo sapiens, UniProt P21554); test: Displacement of [3H]-CP-55940 from human recombinant CB1 receptor expressed in HEK293 cells after 90 mins; assay type: cell-based
Outline: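 Membranes from HEK-293 cells stably expressing human CB1 (Bmax 2.9 pmol/mg) or CB2 (Bmax 6.0 pmol/mg) incubated 90 min at 30 °C with [3H]-CP-55,940: 0.4 nM for CB1, 0.53 nM for CB2. Non-specific binding defined with 10 µM WIN 55212-2.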

Monoglyceride lipase = biological target: T1, Monoglyceride lipase (Rattus norvegicus, UniProt Q8R431); test: Inhibition of rat MAGL
T1 sequence (Q8R431 whole entry): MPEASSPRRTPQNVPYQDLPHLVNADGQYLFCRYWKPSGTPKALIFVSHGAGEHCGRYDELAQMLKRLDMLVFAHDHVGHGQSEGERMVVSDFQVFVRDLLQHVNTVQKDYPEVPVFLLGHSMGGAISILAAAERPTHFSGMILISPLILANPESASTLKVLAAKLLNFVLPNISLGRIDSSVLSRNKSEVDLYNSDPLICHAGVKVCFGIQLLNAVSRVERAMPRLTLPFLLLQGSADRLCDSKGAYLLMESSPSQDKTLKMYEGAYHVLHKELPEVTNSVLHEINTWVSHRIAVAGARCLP

Mus musculus [2] = test: Antinociceptive activity in ip dosed CD-1 mouse assessed as inhibition of formalin-induced pain response compound administered 10 mins before formalin injection measured during early phase; assay type: functional; conditions: CD-1, ip, read-out: MED
Outline: (§1)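 Male CD-1 mice, n = 6 per group, injected with formalin (1.25% in saline, 30 μL) into the dorsal hind paw. Inhibitor (0.1 or 0.3 mg/kg i.p. in 0.5% DMSO/saline) given 10 min before formalin. Where used, AM251 or AM630 (1 mg/kg i.p.) given 10 min before the inhibitor. Time spent lifting, licking, shaking or flinching the injected paw recorded every 5 min over 60 min.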

Heart [3] = test: Cardiotoxicity in Langendorff-perfused Sprague-Dawley rat heart assessed as time duration of cardiac cycle length at 0.1 uM by ECG analysis (reference value: 238.38 +/- 9.23 milliseconds); assay type: toxicity, tissue-based
Heart [4] = test: Cardiotoxicity in Langendorff-perfused Sprague-Dawley rat heart assessed as heart rate at 0.01 uM by ECG analysis (reference value: 252.78 +/- 9.28 bpm); assay type: toxicity, tissue-based
Mus musculus [5] = test: In vivo inhibition of MAGL in CD-1 mouse assessed as 2-AG level in pawskin at 0.3 mg/kg, ip coadministered with formalin by LC-MS analysis (reference value: 10.8 +/- 1.5 pmol/g); assay type: functional
Heart [6] = test: Cardiotoxicity in Langendorff-perfused Sprague-Dawley rat heart assessed as atrioventricular conduction time at 0.01 uM by ECG analysis (reference value: 45.62 +/- 4.49 milliseconds); assay type: toxicity, tissue-based
Heart [7] = test: Cardiotoxicity in Langendorff-perfused Sprague-Dawley rat heart assessed as atrioventricular conduction time at 0.1 uM by ECG analysis (reference value: 45.62 +/- 4.49 milliseconds); assay type: toxicity, tissue-based
[8] = biological target: T2, Fatty-acid amide hydrolase 1 (Homo sapiens, UniProt O00519); test: Inhibition of recombinant C-terminal His-tagged human FAAH expressed in sf21 cells using N-arachidonoyl-[14C]-ethanolamine as substrate assessed as reduction in [14C]ethanolamine production incubated for 30 mins by scintillation counting method
T2 sequence (O00519 whole entry): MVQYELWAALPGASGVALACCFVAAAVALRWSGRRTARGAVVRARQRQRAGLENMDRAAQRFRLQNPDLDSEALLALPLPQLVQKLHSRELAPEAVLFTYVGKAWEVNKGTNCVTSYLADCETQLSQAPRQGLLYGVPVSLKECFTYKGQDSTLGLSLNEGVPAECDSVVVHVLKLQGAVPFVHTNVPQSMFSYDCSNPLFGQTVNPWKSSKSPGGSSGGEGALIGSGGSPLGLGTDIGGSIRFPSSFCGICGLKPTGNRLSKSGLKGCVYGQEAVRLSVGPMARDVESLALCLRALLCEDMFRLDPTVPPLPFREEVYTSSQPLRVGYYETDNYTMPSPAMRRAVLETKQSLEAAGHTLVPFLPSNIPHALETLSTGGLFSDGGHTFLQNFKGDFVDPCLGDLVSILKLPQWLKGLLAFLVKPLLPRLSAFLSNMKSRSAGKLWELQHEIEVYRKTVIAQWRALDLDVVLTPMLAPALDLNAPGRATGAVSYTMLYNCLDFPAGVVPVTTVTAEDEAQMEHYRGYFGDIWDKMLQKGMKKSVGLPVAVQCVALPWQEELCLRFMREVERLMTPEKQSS
Outline: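 Human recombinant FAAH (2 µg/sample) incubated in 50 mM Tris-HCl, pH 9.5, 37 °C, 30 min with N-arachidonoyl-[14C]-ethanolamine diluted with unlabelled AEA. [14C]-ethanolamine released was quantified by scintillation counting of the aqueous phase after extraction with 2 volumes CHCl3/MeOH 1:1. Values are means of three experiments.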

Heart [9] = test: Cardiotoxicity in Langendorff-perfused Sprague-Dawley rat heart assessed as coronary perfusion pressure at 1 uM (reference value: 57.45 +/- 2.58 mmHg); assay type: toxicity, tissue-based
Mus musculus [10] = test: Reduction of disease index score in myelin oligodendrocyte glycoprotein (35 to 55)-induced C57BL/6J mouse experimental autoimmune encephalomyelitis model of multiple sclerosis at 3 mg/kg, ip administered post CB2 antagonist/inverse agonist AM630 addition dosed on day 6 postimmunization up to 21 day postimmunization measured from day 12 postimmunization; assay type: functional, organism-based
Outline: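 Female C57BL/6J mice immunized with MOG35-55 were randomly assigned to groups. They received 3 mg/kg i.p. daily from 6 days post-immunization up to 21±1 d.p.i. AM251 or AM630, 1 mg/kg i.p., was given 10 min before each dose for 14 days. Clinical score was recorded daily and as cumulative score, reported as mean ± SEM. Group sizes were 4–9 mice.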

Mus musculus [11] = test: Reduction of IBA1 positive cells in white matter anterior fasciculus of experimental autoimmune encephalomyelitis C57BL/6J mouse spinal cord at 3 mg/kg, ip administered post CB2 antagonist/inverse agonist AM630 addition by immunofluorescence assay; assay type: functional, organism-based
Outline: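 MOG35-55-immunized female C57BL/6J mice were given 3 mg/kg i.p. daily. AM251 or AM630, each at 1 mg/kg, was given 10 min before each dose. Iba1 immunofluorescence with DAPI was done on spinal cord white matter (anterior fasciculus). Positive cells were counted per optic field. One-way ANOVA with Bonferroni test.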

Mus musculus [12] = test: Antinociceptive activity in CD-1 mouse assessed as inhibition of formalin-induced pain response at 0.1 to 0.3 mg/kg, ip dosed 10 mins before formalin injection measured during early phase; assay type: functional, organism-based; outline: as §1
Mus musculus [13] = test: Antinociceptive activity in CD-1 mouse assessed as inhibition of formalin-induced late phase pain response at 0.1 to 0.3 mg/kg, ip dosed 10 mins before formalin injection measured every 5 mins for 60 mins in presence of CB2 antagonist/inverse agonist AM630; assay type: functional, organism-based; outline: as §1
Mus musculus [14] = test: Antinociceptive activity in CD-1 mouse assessed as inhibition of formalin-induced early phase pain response at 0.1 to 0.3 mg/kg, ip dosed 10 mins before formalin injection measured every 5 mins for 60 mins in presence of CB2 antagonist/inverse agonist AM630; assay type: functional, organism-based; outline: as §1

Sequence of Cannabinoid receptor 1 (P21554 whole entry): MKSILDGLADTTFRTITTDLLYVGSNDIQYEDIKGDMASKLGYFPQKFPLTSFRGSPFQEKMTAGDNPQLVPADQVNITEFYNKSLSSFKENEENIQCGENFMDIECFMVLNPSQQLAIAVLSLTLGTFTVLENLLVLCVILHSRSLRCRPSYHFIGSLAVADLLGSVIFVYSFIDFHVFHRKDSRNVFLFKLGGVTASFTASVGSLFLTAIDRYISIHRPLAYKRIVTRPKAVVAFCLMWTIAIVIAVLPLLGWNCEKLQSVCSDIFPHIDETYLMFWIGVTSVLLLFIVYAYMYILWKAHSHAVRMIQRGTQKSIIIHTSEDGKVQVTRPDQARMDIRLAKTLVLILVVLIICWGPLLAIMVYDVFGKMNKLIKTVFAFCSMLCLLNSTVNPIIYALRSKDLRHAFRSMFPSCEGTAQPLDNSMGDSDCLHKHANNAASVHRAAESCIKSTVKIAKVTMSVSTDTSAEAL

For `O=C1[C@H](c2ccc(F)cc2)[C@@H](c2ccc3c(c2)OCO3)N1C1CCN(C(=O)n2cncn2)CC1` (racemic) [listing 1 of 2 here], the Time (Heart [1]) was 156.78 ms, the pIC50 (Cannabinoid receptor 1) was under 5.00 and the pIC50 (Monoglyceride lipase) was 9.60. The minimal effective dose (Mus musculus [2]) was 0.3 mg/kg, the Time (Heart [3]) was 238.15 ms and the Activity (Heart [4]) was 254.18 bpm. For the same compound, the Activity (Mus musculus [5]) was 14.1 pmol/g, the Time (Heart [6]) was 46.46 ms and the Time (Heart [7]) was 46.18 ms. It also gave a pIC50 [8] of 5.54 and an Activity (Heart [9]) of 75.19 mmHg.

With `O=C1[C@H](c2ccc(F)cc2)[C@@H](c2ccc3c(c2)OCO3)N1C1CCN(C(=O)n2cncn2)CC1` (racemic) [listing 2 of 2 here] the Activity (Mus musculus [10]) was “inactive”, the Activity (Mus musculus [11]) was “inactive” and the inhibition (Mus musculus [12]) was “Active”. The inhibition (Mus musculus [13]) was “inactive” and the inhibition (Mus musculus [14]) was “inactive”.
